Reference: article PMC4535927 (Angewandte Chemie (International ed. in English), 2015)
“Also recorded” adds a separate entry of the source.

Experiments:
[1] = tested on: NIH3T3 RET^C634Y tumors; test: Tumors induced by NIH3T3 RET C634Y cells in nu/nu mice; format: in vivo
Outline: (§1)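 Immunodeficient nu/nu mice were injected with NIH3T3 fibroblasts transformed by RET C634Y or by HRas G12V (Ras control). Before tumors appeared, mice received test compound orally at 1.0, 3.0 or 10.0 mg/kg/day or were left untreated. Tumor formation was scored. Tumor tissue was analysed for RET and VEGFR2 phosphorylation and for MAPK and mTOR signaling.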

[2] = tested on: parental NIH3T3 cells; test: Growth of parental NIH3T3 cells; format: cell-based; conditions: up to 100.0 nM
[3] = target: RET^C634R (Homo sapiens, UniProt P07949, C634R); test: Cell-based RET inhibition, oncogenic RET C634R; conditions: compared with predecessor compounds 1, 2 and 3a
[4] = tested on: NIH3T3 HRas^G12V tumors; test: Tumors induced by NIH3T3 HRas G12V cells in nu/nu mice; format: in vivo
Outline: as §1

[5] = target: T1, VEGFR2 (Homo sapiens, UniProt P35968); test: VEGFA-induced VEGFR2 phosphorylation in transfected HEK293 cells; format: cell-based; conditions: 1.0 nM
[6] = Pharmacokinetic properties; conditions: in vivo
[7] = target: RET^C634Y (Homo sapiens, UniProt P07949, C634Y); test: RET C634Y tyrosine phosphorylation in NIH3T3 fibroblasts; format: cell-based
[8] = tested on: RET oncoproteins; test: Cell-based phosphorylation of all tested RET oncoproteins; conditions: 1.0 nM
[9] = target: T2, RET^V804M (Homo sapiens, UniProt P07949, V804M); test: Cell-based RET inhibition, RET V804M
[10] = target: RET^V804L (Homo sapiens, UniProt P07949, V804L); test: Cell-based RET inhibition, RET V804L
[11] = target: T1, VEGFR2; test: VEGFA-induced VEGFR2 phosphorylation in HUVEC cells; format: cell-based; conditions: 1.0 nM, endogenous level
[12] = target: RET (Homo sapiens, UniProt P07949); test: RET kinase microfluidics separation based assay; format: biochemical; conditions: read-out: IC50, RET; [ATP] = 190 μM; means of at least three experiments
Outline: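 Recombinant RET activity measured by a microfluidic separation-based kinase assay at [ATP] 190 µM. IC50 values are means of at least three independent experiments.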

[13] = target: RET^M918T (Homo sapiens, UniProt P07949, M918T); test: Cell-based RET inhibition, oncogenic RET M918T
[14] = target: T2, RET^V804M; test: RET V804M kinase microfluidics separation based assay; format: biochemical; conditions: read-out: IC50, RET^V804M; [ATP] = 190 μM
[15] = One-week tolerability in mice; format: in vivo; conditions: increased linearly with dose, doses up to 100.0 mg/kg
[16] = target: T1, VEGFR2; test: VEGFR2 kinase microfluidics separation based assay; format: biochemical; conditions: read-out: IC50, VEGFR2; [ATP] = 190 μM
[17] = tested on: NIH3T3 RET^C634Y cells; test: In vitro cell proliferation of NIH3T3 RET C634Y; format: cell-based; conditions: read-out: IC50, cell proliferation
[18] = target: T2, RET^V804M; conditions: cited from earlier work

T1 sequence (P35968 20-1356): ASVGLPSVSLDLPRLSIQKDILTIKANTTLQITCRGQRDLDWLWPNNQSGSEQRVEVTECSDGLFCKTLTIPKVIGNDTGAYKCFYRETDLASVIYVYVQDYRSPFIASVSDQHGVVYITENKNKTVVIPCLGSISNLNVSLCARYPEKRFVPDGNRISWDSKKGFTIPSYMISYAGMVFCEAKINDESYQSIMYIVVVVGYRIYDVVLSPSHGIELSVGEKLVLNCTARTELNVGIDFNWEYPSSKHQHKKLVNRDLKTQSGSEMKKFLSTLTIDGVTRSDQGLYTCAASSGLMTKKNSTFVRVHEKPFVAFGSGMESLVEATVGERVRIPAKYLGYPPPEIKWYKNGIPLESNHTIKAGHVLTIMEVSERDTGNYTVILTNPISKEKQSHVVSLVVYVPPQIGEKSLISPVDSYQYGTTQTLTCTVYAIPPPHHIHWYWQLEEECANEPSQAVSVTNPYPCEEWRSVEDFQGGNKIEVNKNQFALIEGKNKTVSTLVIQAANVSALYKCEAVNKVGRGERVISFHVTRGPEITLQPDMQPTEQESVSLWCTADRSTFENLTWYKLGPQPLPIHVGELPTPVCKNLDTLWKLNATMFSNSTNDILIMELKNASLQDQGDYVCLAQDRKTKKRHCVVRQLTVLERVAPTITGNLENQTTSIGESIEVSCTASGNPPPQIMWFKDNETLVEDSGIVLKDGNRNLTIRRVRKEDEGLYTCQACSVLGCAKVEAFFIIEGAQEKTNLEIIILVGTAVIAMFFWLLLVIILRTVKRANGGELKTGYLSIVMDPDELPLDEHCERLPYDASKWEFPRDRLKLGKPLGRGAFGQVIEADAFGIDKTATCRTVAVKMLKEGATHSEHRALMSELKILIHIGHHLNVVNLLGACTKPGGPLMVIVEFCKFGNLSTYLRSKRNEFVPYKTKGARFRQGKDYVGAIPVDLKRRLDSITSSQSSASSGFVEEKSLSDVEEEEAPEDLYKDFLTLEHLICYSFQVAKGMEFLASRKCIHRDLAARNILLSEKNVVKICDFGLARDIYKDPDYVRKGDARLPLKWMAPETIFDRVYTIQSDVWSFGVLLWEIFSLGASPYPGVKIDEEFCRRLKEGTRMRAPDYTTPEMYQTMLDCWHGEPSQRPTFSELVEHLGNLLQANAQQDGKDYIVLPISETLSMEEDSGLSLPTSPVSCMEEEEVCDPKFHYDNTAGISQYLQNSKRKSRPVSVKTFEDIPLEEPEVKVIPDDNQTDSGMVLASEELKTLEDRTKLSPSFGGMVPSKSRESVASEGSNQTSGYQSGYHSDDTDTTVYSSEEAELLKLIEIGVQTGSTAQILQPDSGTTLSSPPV
T2 sequence (P07949 29-1114 V804M): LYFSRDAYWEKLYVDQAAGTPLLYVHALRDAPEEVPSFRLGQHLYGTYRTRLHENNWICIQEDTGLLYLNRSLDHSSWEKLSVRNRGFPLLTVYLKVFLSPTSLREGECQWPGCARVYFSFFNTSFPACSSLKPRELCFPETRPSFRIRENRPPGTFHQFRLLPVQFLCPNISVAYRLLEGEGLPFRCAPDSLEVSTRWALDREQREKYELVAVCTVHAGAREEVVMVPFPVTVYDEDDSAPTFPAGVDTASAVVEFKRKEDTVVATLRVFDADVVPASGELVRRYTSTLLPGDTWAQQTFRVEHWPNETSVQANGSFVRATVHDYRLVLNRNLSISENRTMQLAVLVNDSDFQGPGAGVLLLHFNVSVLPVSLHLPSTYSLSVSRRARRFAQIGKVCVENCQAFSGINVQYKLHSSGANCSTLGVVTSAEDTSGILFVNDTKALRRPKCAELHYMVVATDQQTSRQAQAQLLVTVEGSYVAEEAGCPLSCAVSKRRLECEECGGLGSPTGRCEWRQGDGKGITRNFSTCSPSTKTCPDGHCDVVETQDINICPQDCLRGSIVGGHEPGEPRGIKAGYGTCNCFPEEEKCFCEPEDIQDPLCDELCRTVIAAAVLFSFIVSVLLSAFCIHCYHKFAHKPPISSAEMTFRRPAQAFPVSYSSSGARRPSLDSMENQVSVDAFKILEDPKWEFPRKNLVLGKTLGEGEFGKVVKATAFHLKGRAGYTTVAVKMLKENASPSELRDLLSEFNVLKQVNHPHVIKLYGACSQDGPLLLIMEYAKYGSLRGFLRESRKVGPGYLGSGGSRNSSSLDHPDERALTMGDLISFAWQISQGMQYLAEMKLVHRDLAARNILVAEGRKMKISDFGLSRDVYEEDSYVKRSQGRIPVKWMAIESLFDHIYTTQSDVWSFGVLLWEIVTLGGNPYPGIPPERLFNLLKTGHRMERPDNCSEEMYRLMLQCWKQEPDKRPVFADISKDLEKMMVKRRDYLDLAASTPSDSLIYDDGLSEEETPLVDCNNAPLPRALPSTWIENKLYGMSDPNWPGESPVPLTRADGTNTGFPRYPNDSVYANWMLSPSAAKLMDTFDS
RET, sequence (P07949 29-1114): as the sequence (P07949 29-1114 V804M) above, with M776V counted along it
RET^M918T, sequence (P07949 29-1114 M918T): as the sequence (P07949 29-1114 V804M) above, with M776V, M890T counted along it
RET^C634Y, sequence (P07949 29-1114 C634Y): as the sequence (P07949 29-1114 V804M) above, with C606Y, M776V counted along it
RET^C634R, sequence (P07949 29-1114 C634R): as the sequence (P07949 29-1114 V804M) above, with C606R, M776V counted along it
RET^V804L, sequence (P07949 29-1114 V804L): as the sequence (P07949 29-1114 V804M) above, with M776L counted along it

SMILES: Cn1cc(-c2ccc3c(c2)ncn3-c2ccc(CC(=O)Nc3cc(C(C)(C)C)on3)cc2)cn1 [Pz-1]
- Formation of RET-driven tumors ([1]; 1.0 mg/kg/day per os): completely blocked; also recorded: abrogated formation of tumors
- RET phosphorylation in tumor tissue ([1]; 1.0 mg/kg/day per os): blocked phosphorylation
- VEGFR2 phosphorylation in tumors ([1]; RET driven tumors, 1.0 mg/kg): inhibited VEGFR2 phosphorylation; also recorded: blocked phosphorylation
- MAPK and mTOR mitogenic signaling cascades in tumors ([1]; RET-driven tumors): able to inhibit
- Formation of tumors induced by RET^C634Y ([1]; nu/nu mice, PO 1.0, 3.0 or 10.0 mg/kg/day): completely prevented formation of tumors
- Growth inhibition [2]: did not exert detectable growth inhibition
- RET inhibitory activity towards oncogenic RET^C634R [3]: increased RET inhibitory activity
- VEGFR2 phosphorylation in tumors ([4]; Ras driven tumors, 1.0 mg/kg): inhibited VEGFR2 phosphorylation
- MAPK signaling in tumors ([4]; Ras tumors, 10.0 mg/kg): no effect
- VEGFA-induced VEGFR2 phosphorylation [5]: inhibiting VEGFA-induced VEGFR2 phosphorylation
- Pharmacokinetic properties [6]: highly favorable
- RET^C634Y tyrosine phosphorylation [7]: efficient inhibition
- Phosphorylation of RET oncoproteins / clinically relevant RET mutants [8]: strongly inhibited
- Activity against RET^V804M [9]: highly effective
- Activity against RET^V804L [10]: highly effective
- VEGFA-induced VEGFR2 phosphorylation [11]: inhibiting VEGFA-induced VEGFR2 phosphorylation
- IC50 [12]: < 1 nM
- Activity against RET^M918T [13]: highly effective
- IC50 [14]: < 1 nM
- Alanine transaminase (ALT) [15]: remaining within a normal range
- IC50 [16]: < 1 nM
- IC50 [17]: 0.5 nM

SMILES: COc1cc2nccc(Oc3ccc(NC(=O)C4(C(=O)Nc5ccc(F)cc5)CC4)cc3)c2cc1OC [cabozantinib]
- Response of RET^V804M to the drug [18]: refractory
